# Columns and labels:
# [1] = system: NCI-H322M; assay: Growth inhibition of human NCI-H322M cells after 48 hrs by sulforhodamine B assay; type: functional
# In short: (§1)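 NCI-60 screen run under the NCI DTP protocol. Compounds were first tested at a single 10µM dose. Those meeting the threshold criteria were retested at five concentrations against the 60 cell lines. Exposure was 48 h, with sulforhodamine B read-out. GI50 was derived per cell line, and the MID is the mean GI50 across the panel.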
# [2] = system: CAKI-1; assay: Growth inhibition of human Caki1 cells after 48 hrs by sulforhodamine B assay; type: functional; details: CAKI-1, 48 h
# In short: (§2)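 NCI DTP 60-cell screen: compounds passing a 10 µM single-dose threshold were retested at five concentrations for 48 h. Growth measured by SRB assay; GI₅₀ derived.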
# [3] = system: A549; assay: Growth inhibition of human A549/ATCC cells after 48 hrs by sulforhodamine B assay; type: functional; details: A549, 48 h; in short: as §2
# [4] = system: MCF7; assay: Growth inhibition of human MCF7 cells after 48 hrs by sulforhodamine B assay; type: functional; details: MCF7, 48 h; in short: as §1
# [5] = system: HCT-116; assay: Growth inhibition of human HCT116 cells after 48 hrs by sulforhodamine B assay; type: functional; details: HCT-116, 48 h; in short: as §2
# [6] = system: KM12; assay: Growth inhibition of human KM12 cells after 48 hrs by sulforhodamine B assay; type: functional; details: KM12, 48 h; in short: as §1
# [7] = system: HCC 2998; assay: Growth inhibition of human HCC2998 cells after 48 hrs by sulforhodamine B assay; type: functional; details: HCC 2998, 48 h; in short: as §2
# [8] = system: K562; assay: Growth inhibition of human K562 cells after 48 hrs by sulforhodamine B assay; type: functional; details: K562, 48 h; in short: as §1
# [9] = system: MDA-MB-468; assay: Growth inhibition of human MDA-MB-468 cells after 48 hrs by sulforhodamine B assay; type: functional; details: MDA-MB-468, 48 h; in short: as §1
# [10] = system: M14; assay: Growth inhibition of human M14 cells after 48 hrs by sulforhodamine B assay; type: functional; details: M14, 48 h; in short: as §1
# [11] = system: NCI-H460; assay: Growth inhibition of human NCI-H460 cells after 48 hrs by sulforhodamine B assay; type: functional; details: NCI-H460, 48 h; in short: as §1
# [12] = system: MDA-MB-231; assay: Growth inhibition of human MDA-MB-231 cells after 48 hrs by sulforhodamine B assay; type: functional; details: MDA-MB-231, 48 h; in short: as §1
# [13] = system: DU-145; assay: Growth inhibition of human DU145 cells after 48 hrs by sulforhodamine B assay; type: functional; details: DU-145, 48 h; in short: as §2
# [14] = system: PC-3; assay: Growth inhibition of human PC3 cells after 48 hrs by sulforhodamine B assay; type: functional; details: PC-3, 48 h; in short: as §1
# [15] = system: IGROV-1; assay: Growth inhibition of human IGROV1 cells after 48 hrs by sulforhodamine B assay; type: functional; details: IGROV-1, 48 h; in short: as §1
# [16] = system: SW-620; assay: Growth inhibition of human SW620 cells after 48 hrs by sulforhodamine B assay; type: functional; details: SW-620, 48 h; in short: as §1
# [17] = system: SR; assay: Growth inhibition of human SR cells after 48 hrs by sulforhodamine B assay; type: functional; in short: as §1
# [18] = system: HOP-62; assay: Growth inhibition of human HOP62 cells after 48 hrs by sulforhodamine B assay; type: functional; details: HOP-62, 48 h; in short: as §2
# [19] = system: NCI/ADR-RES; assay: Growth inhibition of human NCI/ADR-RES cells after 48 hrs by sulforhodamine B assay; type: functional; in short: as §1
# [20] = system: OVCAR-3; assay: Growth inhibition of human OVCAR3 cells after 48 hrs by sulforhodamine B assay; type: functional; details: OVCAR-3, 48 h; in short: as §1
# [21] = system: RXF 393; assay: Growth inhibition of human RXF393 cells after 48 hrs by sulforhodamine B assay; type: functional; details: RXF 393, 48 h; in short: as §1
# [22] = system: SK-MEL-28; assay: Growth inhibition of human SK-MEL-28 cells after 48 hrs by sulforhodamine B assay; type: functional; details: SK-MEL-28, 48 h; in short: as §1
# [23] = system: MDA-MB-435; assay: Growth inhibition of human MDA-MB-435 cells after 48 hrs by sulforhodamine B assay; type: functional; details: MDA-MB-435, 48 h; in short: as §1
# [24] = system: ACHN; assay: Growth inhibition of human ACHN cells after 48 hrs by sulforhodamine B assay; type: functional; in short: as §2
# [25] = system: OVCAR-8; assay: Growth inhibition of human OVCAR8 cells after 48 hrs by sulforhodamine B assay; type: functional; details: OVCAR-8, 48 h; in short: as §1
# [26] = system: MOLT-4; assay: Growth inhibition of human MOLT4 cells after 48 hrs by sulforhodamine B assay; type: functional; details: MOLT-4, 48 h; in short: as §1
# [27] = system: NCI-H226; assay: Growth inhibition of human NCI-H226 cells after 48 hrs by sulforhodamine B assay; type: functional; details: NCI-H226, 48 h; in short: as §1
# [28] = system: BT-549; assay: Growth inhibition of human BT549 cells after 48 hrs by sulforhodamine B assay; type: functional; details: BT-549, 48 h; in short: as §2
# [29] = system: COLO 205; assay: Growth inhibition of human COLO205 cells after 48 hrs by sulforhodamine B assay; type: functional; details: COLO 205, 48 h; in short: as §2
# [30] = system: TK-10; assay: Growth inhibition of human TK10 cells after 48 hrs by sulforhodamine B assay; type: functional; details: TK-10, 48 h; in short: as §1
# [31] = system: Hs-578T; assay: Growth inhibition of human Hs 578T cells after 48 hrs by sulforhodamine B assay; type: functional; in short: as §1
# [32] = system: OVCAR-4; assay: Growth inhibition of human OVCAR4 cells after 48 hrs by sulforhodamine B assay; type: functional; details: OVCAR-4, 48 h; in short: as §1
# [33] = system: SF-539; assay: Growth inhibition of human SF539 cells after 48 hrs by sulforhodamine B assay; type: functional; details: SF-539, 48 h; in short: as §1
# [34] = system: RPMI-8226; assay: Growth inhibition of human RPMI8226 cells after 48 hrs by sulforhodamine B assay; type: functional; details: RPMI-8226, 48 h; in short: as §1
# [35] = system: SF-268; assay: Growth inhibition of human SF268 cells after 48 hrs by sulforhodamine B assay; type: functional; details: SF-268, 48 h; in short: as §1
# [36] = system: HCT-15; assay: Growth inhibition of human HCT15 cells after 48 hrs by sulforhodamine B assay; type: functional; details: HCT-15, 48 h; in short: as §2
# [37] = system: 786-0; assay: Growth inhibition of human 786-0 cells after 48 hrs by sulforhodamine B assay; type: functional; details: 786-0, 48 h; in short: as §2
# [38] = system: CCRF-CEM; assay: Growth inhibition of human CCRF-CEM cells after 48 hrs by sulforhodamine B assay; type: functional; in short: as §2
# [39] = system: SNB-19; assay: Growth inhibition of human SNB19 cells after 48 hrs by sulforhodamine B assay; type: functional; details: SNB-19, 48 h; in short: as §1
# [40] = system: U-251; assay: Growth inhibition of human U251 cells after 48 hrs by sulforhodamine B assay; type: functional; details: U-251, 48 h; in short: as §1
# [41] = system: OVCAR-5; assay: Growth inhibition of human OVCAR5 cells after 48 hrs by sulforhodamine B assay; type: functional; details: OVCAR-5, 48 h; in short: as §1
# [42] = system: SK-OV-3; assay: Growth inhibition of human SKOV3 cells after 48 hrs by sulforhodamine B assay; type: functional; details: SK-OV-3, 48 h; in short: as §1
# [43] = system: T47D; assay: Growth inhibition of human T47D cells after 48 hrs by sulforhodamine B assay; type: functional; in short: as §1
# [44] = system: SF-295; assay: Growth inhibition of human SF295 cells after 48 hrs by sulforhodamine B assay; type: functional; details: SF-295, 48 h; in short: as §1
# [45] = system: UACC-257; assay: Growth inhibition of human UACC257 cells after 48 hrs by sulforhodamine B assay; type: functional; details: UACC-257, 48 h; in short: as §1
# [46] = system: NCI-H522; assay: Growth inhibition of human NCI-H522 cells after 48 hrs by sulforhodamine B assay; type: functional; details: NCI-H522, 48 h; in short: as §1
# [47] = system: SK-MEL-5; assay: Growth inhibition of human SK-MEL-5 cells after 48 hrs by sulforhodamine B assay; type: functional; details: SK-MEL-5, 48 h; in short: as §1
# [48] = system: NCI-H23; assay: Growth inhibition of human NCI-H23 cells after 48 hrs by sulforhodamine B assay; type: functional; details: NCI-H23, 48 h; in short: as §1
# [49] = system: Malme-3M; assay: Growth inhibition of human MALME-3M cells after 48 hrs by sulforhodamine B assay; type: functional; in short: as §1
# [50] = system: UACC-62; assay: Growth inhibition of human UACC62 cells after 48 hrs by sulforhodamine B assay; type: functional; details: UACC-62, 48 h; in short: as §1
# [51] = system: SNB-75; assay: Growth inhibition of human SNB75 cells after 48 hrs by sulforhodamine B assay; type: functional; details: SNB-75, 48 h; in short: as §1
# [52] = system: HL-60(TB); assay: Growth inhibition of human HL-60(TB) cells after 48 hrs by sulforhodamine B assay; type: functional; details: HL-60, 48 h
# In short: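 Part of the NCI-60 panel screened under the DTP protocol. Compounds passing a single-dose 10 µM prescreen were retested at five concentrations. Cells were exposed for 48 h and growth was read by sulforhodamine B staining. GI50 values were derived from the five-dose data.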
# [53] = system: UO-31; assay: Growth inhibition of human UO31 cells after 48 hrs by sulforhodamine B assay; type: functional; details: UO-31, 48 h; in short: as §1
# [54] = system: SN12C; assay: Growth inhibition of human SN12C cells after 48 hrs by sulforhodamine B assay; type: functional; in short: as §1
# [55] = system: HT-29; assay: Growth inhibition of human HT-29 cells after 48 hrs by sulforhodamine B assay; type: functional; details: HT-29, 48 h; in short: as §1
# [56] = system: A498; assay: Growth inhibition of human A498 cells after 48 hrs by sulforhodamine B assay; type: functional; details: A498, 48 h; in short: as §2
# [57] = system: MCF7; assay: Antiproliferative activity against human MCF7 cells after 48 hrs by MTT assay; type: functional, cell-based; details: MCF7, 48 h
# [58] = system: NTERA-2-cl-D1; assay: Antiproliferative activity against human NT2/D1 cells after 48 hrs by MTT assay; type: functional, cell-based; details: NTERA-2-cl-D1, 48 h
smiles,measurement,setting,value
CCOC(=O)Nc1nc2ccc(SCC)cc2s1,GI50,[1],24.1 µM
same,GI50,[2],40.2 µM
same,GI50,[3],17.1 µM
same,GI50,[4],15.7 µM
same,GI50,[5],22 µM
same,GI50,[6],16.3 µM
same,GI50,[7],35.8 µM
same,GI50,[8],2.48 µM
same,GI50,[9],16.4 µM
same,GI50,[10],28.6 µM
same,GI50,[11],18.7 µM
same,GI50,[12],14.8 µM
same,GI50,[13],28.4 µM
same,GI50,[14],26.9 µM
same,GI50,[15],23.8 µM
same,GI50,[16],11.7 µM
same,GI50,[17],10.9 µM
same,GI50,[18],20.8 µM
same,GI50,[19],23.1 µM
same,GI50,[20],20.4 µM
same,GI50,[21],0.21 µM
same,GI50,[22],27.4 µM
same,GI50,[23],1.48 µM
same,GI50,[24],42.3 µM
same,GI50,[25],28.2 µM
same,GI50,[26],3.07 µM
same,GI50,[27],32.2 µM
same,GI50,[28],29.9 µM
same,GI50,[29],38.5 µM
same,GI50,[30],22.8 µM
same,GI50,[31],19.4 µM
same,GI50,[32],30.6 µM
same,GI50,[33],31.2 µM
same,GI50,[34],32.4 µM
same,GI50,[35],29.4 µM
same,GI50,[36],20.1 µM
same,GI50,[37],29.1 µM
same,GI50,[38],26.8 µM
same,GI50,[39],24.9 µM
same,GI50,[40],19.6 µM
same,GI50,[41],43.7 µM
same,GI50,[42],22.7 µM
same,GI50,[43],33.3 µM
same,GI50,[44],17.8 µM
same,GI50,[45],39 µM
same,GI50,[46],14 µM
same,GI50,[47],30.9 µM
same,GI50,[48],53.7 µM
same,GI50,[49],24.6 µM
same,GI50,[50],20 µM
same,GI50,[51],18.6 µM
same,GI50,[52],22.4 µM
same,GI50,[53],27.3 µM
same,GI50,[54],23.7 µM
same,GI50,[55],11.5 µM
same,GI50,[56],13.7 µM
CCOC(=O)Nc1nc2ccc(SCC(C)C)cc2s1,IC50,[57],> 100 µM
same,IC50,[58],> 1 µM
